# rRNA inh HTS – inhibitors of bacterial rRNA selective over humanized ribosomes. E. coli WT GFP vs humanized-ribosome RFP mutants, fluorescence, 24 h; hits give low values; DMSO median 0, no signal -100. GFP signal change (wild-type ribosome), % (test concentration not listed). 350,000 tested, 1.6% active. AID 720706;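 active = significant combined selectivity score with lowered wild-type GFP, culture density cut under 30%, mutant RFP and density less affected; inactive = any of these conditions unmet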
# S100A4 MyoIIA – inhibitors of human S100A4 binding to myosin IIA peptide; AID 652163; S100A4/TAMRA-MyoIIA peptide fluorescence polarization; inhibition, % at 10.7 µM; P26447; 360,000 tested, 0.14% active;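 active = mean inhibition of at least 70% across replicates, with every replicate also reaching that level; inconclusive = mean inhibition reaches 70% but some replicates fall short; inactive = mean inhibition below 70%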
# Target sequence (P26447 whole entry, looked up): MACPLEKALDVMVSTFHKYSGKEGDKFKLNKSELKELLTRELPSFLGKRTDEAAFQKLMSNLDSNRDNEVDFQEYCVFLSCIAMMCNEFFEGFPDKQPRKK
#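 Material: S100A4 monomer protein | Medium: HEPES pH 7.2 with CaCl2, KCl, NaCl, DTT, Triton | Reagent: Labelled myosin peptide probe, 5 nM | Doses: One dose per compound | Times: 5 min incubation before reading | Benchmarks: Neutral control DMSO, positive control TFP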
# PfHsp90 yeast 2 – growth inhibition of yeast expressing Plasmodium Hsp90; S. cerevisiae expressing PfHsp90, BacTiter-Glo ATP, 48 h; yeast lacking PDR1 and PDR3 efflux regulators; inhibition, % at 9.4 µM; 310,000 tested, 0.32% active; AID 504621;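 active = every replicate shows inhibition above about 80%, whatever the replicate mean, limit read from the data; inconclusive = mean inhibition reaches the set limit but some replicate falls short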;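 note: 0% = DMSO neutral controls and 100% = 20 µM radicicol positive controls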
# Cneo AK release – causes C. neoformans cell lysis | adenylate kinase release luminescence, 4 h; normalised: neutral wells 0, clomiphene wells 100 | lysis activity, % at 15 µM | 360,000 tested, 0.2% active | AID 651654;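 active = mean lysis activity across replicates of at least 80%, whatever share of replicates individually reach that level; inactive = mean lysis activity below 80%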
#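 Test system: log-phase Cryptococcus neoformans yeast cells. Input: 5 × 10^6 yeast cells/mL. Medium: fresh YPD growth medium. Doses: single dose. Incubation: static 4 h at 37 °C with compound, 1 h detection. Measured by: luminescent adenylate kinase detection reagent. Read-out: signal increase indicating cell lysis. Benchmarks: Clomiphene.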
# DENV2 CPE – inhibitors of DENV2 cytopathic effect; DENV2-infected cells, cytopathic effect rescue, plate reader; 350,000 tested, 1.7% active; CPE inhibition, % at 9.99 µM; in the data active = CPE inhibition above about 20%, passing the limit was not always enough; inconclusive = no clear call, values can overlap the other calls; tested in BHK-21 cells;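 note: 0% = median of neutral control wells and 100% = median of positive control wells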
# MLL AF4-AF9 inh – MLL-AF4/AF9 protein interaction inhibition; 350,000 tested, 0.47% active; inhibition, % at 10 µM; AlphaScreen, biotin-AF4 peptide binding to FLAG-AF9; P42568;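 active = every replicate reaching a set inhibition limit, whatever the replicate mean, cut at about 25% in these data; inconclusive = mean inhibition reaches that limit but some replicates miss it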;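 note: 0% = plate neutral control median and 100% = total signal loss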
# Target sequence (P42568 whole entry, looked up): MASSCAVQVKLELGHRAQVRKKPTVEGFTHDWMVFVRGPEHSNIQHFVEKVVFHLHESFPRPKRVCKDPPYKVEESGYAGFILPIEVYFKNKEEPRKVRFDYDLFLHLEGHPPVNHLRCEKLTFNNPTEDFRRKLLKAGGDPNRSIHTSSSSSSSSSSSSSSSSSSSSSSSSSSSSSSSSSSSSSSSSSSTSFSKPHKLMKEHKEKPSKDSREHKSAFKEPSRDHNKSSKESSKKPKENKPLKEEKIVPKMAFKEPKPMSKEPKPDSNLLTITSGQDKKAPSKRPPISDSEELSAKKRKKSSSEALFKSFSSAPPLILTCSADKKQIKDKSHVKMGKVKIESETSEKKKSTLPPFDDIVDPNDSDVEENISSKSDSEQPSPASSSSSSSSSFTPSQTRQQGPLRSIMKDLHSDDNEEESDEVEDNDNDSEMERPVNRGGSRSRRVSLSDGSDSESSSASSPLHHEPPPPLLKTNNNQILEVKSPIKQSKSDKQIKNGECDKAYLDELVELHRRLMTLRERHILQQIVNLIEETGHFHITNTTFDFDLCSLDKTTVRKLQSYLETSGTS
# Numbers without * were called inactive; ? = inconclusive; . = no result shown; ! = not active in a repeat. Rows were chosen to be rich in hits. Some 3.2% of all compounds tested hit in one or more screens of this group.
SMILES,rRNA inh HTS,S100A4 MyoIIA,PfHsp90 yeast 2,Cneo AK release,DENV2 CPE,MLL AF4-AF9 inh
O=C(CC1CC1)Nc1ccc2c(c1)[C@@H]1C[C@H](CC(=O)NC3CCCC3)O[C@@H](CO)[C@@H]1O2,4,0,.,0,29*!,-6
COc1ccc(NC(=O)CCN(c2ccc(OC)cc2)S(=O)(=O)c2ccc(C)c(C)c2)cc1,-27*,-2,-6,3,-6,1
COc1ccc2c(c1)c(C(C)=O)c(C)n2-c1ccccc1OC,-36*,-2,0,.,-2,.
COc1cccc(-c2ccc3c(c2)[C@@H]2[C@@H](CCN2C(=O)C2CCCCC2)[C@H](CO)N3)c1,-9,-18,.,.,-25,36*
C[C@H]1CCCCO[C@H](CN(C)C(=O)Nc2ccccc2)[C@@H](C)CN([C@@H](C)CO)C(=O)c2cc(NC(=O)c3ccccc3)ccc2O1,-2,23,.,2,-10,-1
CCOc1ccc(N(CC(=O)Nc2ccc(Br)cc2)S(C)(=O)=O)cc1,-2,-1,-13,-2,-4,1
CC(C)NC(=O)N(C)C[C@@H]1Oc2ncc(-c3cncnc3)cc2C(=O)N([C@@H](C)CO)C[C@H]1C,7,6,.,-7,-1,-3
Cn1c(N)c(C(=O)COC(=O)/C=C/c2ccc(F)cc2)c(=O)n(C)c1=O,3,-1,19,4,-10,0
C[C@@H]1CN([C@H](C)CO)C(=O)CCCn2cc(nn2)CO[C@@H]1CN(C)S(=O)(=O)c1cccs1,1,1,.,0,8,1
COc1ccc(N2CCN(C(=O)Nc3ccccc3Cl)CC2)cc1,-23*,-3,17,.,-2,-1
C[C@H]1CN([C@@H](C)CO)C(=O)Cc2cc(NS(=O)(=O)c3ccccc3)ccc2O[C@H]1CN(C)Cc1ccccc1,0,48,.,-6,-5,1
COc1cc(CO)cc(I)c1O[C@H]1C=C(C(=O)NCCO)C[C@@H](N(CC2CCCCC2)C(=O)c2cc3ccccc3oc2=O)[C@@H]1O,.,2,.,92*,-11,-2
COc1ccc(OC)c(Nc2c3ccccc3nc3ccccc23)c1,-6,5,12,-3,10,40*
C[C@@H]1CN([C@@H](C)CO)C(=O)Cc2cc(NC(=O)C3CC3)ccc2O[C@H]1CN(C)CC1CC1,5,-7,.,1,-2,-3
Cc1noc(C)c1S(=O)(=O)N(C)C[C@@H]1OCCCC[C@H](C)Oc2ccc(NS(C)(=O)=O)cc2C(=O)N([C@H](C)CO)C[C@H]1C,1,-6,.,.,-2,-2
CC(=O)N1CC2(C1)[C@H](c1ccccc1)[C@@H](CO)N2CC1CCOCC1,-1,6,.,.,61*,-1
CCCNC(=O)[C@@H]1[C@@H](CO)[C@@H]2Cn3c(ccc(-c4ccc(F)cc4)c3=O)[C@H]1N2C,-4,1,.,3,3,-2
O=C1N=C(N2CCN(c3ccccc3)CC2)S/C1=C/c1ccco1,-38*,-7,8,-2,2,5
C=CCC[C@@H](Cc1ccc(F)cc1)C(=O)OC[C@@H](NC(=O)[C@@H](CC=C)CC(=O)N[C@H](CO)Cc1ccccc1)C(C)(C)C,-2,2,-8,2,25*,0
O=C(c1ccc(F)cc1)N1CC(=O)N2[C@H](CO)[C@H](c3ccc(C#CC4CCCCC4)cc3)[C@@H]2C1,1,12,.,.,4,3
COc1cc(/C=N/Nc2ccccn2)cc(OC)c1O,17,1,-33,.,-9,5
CN1CCN(C(=O)C[C@H]2CC[C@@H]3[C@H](COC[C@@H](O)CN3S(=O)(=O)c3cccc(Cl)c3)O2)CC1,3,2,.,0,23*,-7
CCCN1CCC(=O)N([C@H](CSc2ccccc2)CC(C)C)CC1,-1,0,-15,9,6,-8
CCCN1[C@@H]2c3ccc(C4=CCCCC4)c(=O)n3C[C@H]1[C@H](CO)[C@H]2C(=O)NCC,1,5,.,-3,-4,-1
O=C(O)c1ccccc1NS(=O)(=O)c1ccc(NN=Cc2ccc(F)cc2)c([N+](=O)[O-])c1,.,.,-16,.,.,.
SMILES,rRNA inh HTS,S100A4 MyoIIA,PfHsp90 yeast 2,Cneo AK release,DENV2 CPE,MLL AF4-AF9 inh
C[C@H]1CN([C@@H](C)CO)C(=O)c2cccc(NS(=O)(=O)c3cn(C)cn3)c2O[C@H]1CN(C)Cc1ccc(Oc2ccccc2)cc1,2,2,.,-4,13,-2
CN(C)C(=O)c1ccc(NC(=O)CSc2nc3ccccc3[nH]2)cc1,-21*,2,-4,.,5,1
C[C@@H](NC(=O)C[C@@H]1CC[C@H]2[C@@H](COC[C@@H](O)CN2C(=O)Nc2cc(Cl)cc(Cl)c2)O1)c1ccccc1,-38,4,.,-3,2,0
O=[N+]([O-])c1cc(-n2cnnn2)ccc1N1CCC(Cc2ccccc2)CC1,.,.,104*,-3,.,.
N/C(Cc1ccc(Cl)cc1Cl)=N\OC(=O)c1cccs1,.,.,83*,-1,.,.
C[C@H](CO)N1C[C@H](C)[C@H](CN(C)C(=O)Nc2ccc(C(F)(F)F)cc2)OCc2cnnn2CCCC1=O,-11*!,3,.,2,-15,0
CC(C)NC(=O)N1Cc2cc(C(=O)NC3CCC3)nc(-c3cccc(-c4cccnc4)c3)c2[C@H]1CCO,-5,2,.,.,-15,2
C/C=C/C=C/C(=O)N1CC2(CC(c3cccc(NC(=O)/C=C/C)c3)=NO2)C[C@@H]1C(N)=O (some centres not stated),3,-1,9,-3,29*,-12
O=C(NCCN1CCC(n2c(=O)[nH]c3ccccc32)CC1)c1ccc(OC(F)(F)F)cc1,-23,13,.,.,3,1
C[C@H](CO)N1C[C@H](C)[C@@H](CN(C)S(=O)(=O)c2cccs2)Oc2ccc(NC(=O)CCCN(C)C)cc2CC1=O,3,.,.,2,?,.
CC(C)NC(=O)N(C)C[C@H]1OCCCC[C@@H](C)Oc2ccc(NS(=O)(=O)c3cn(C)cn3)cc2C(=O)N([C@@H](C)CO)C[C@H]1C,-4,-11,.,46,-5,-3
CCCN1C[C@H](C)[C@@H](OC)CN(C)C(=O)c2cc(NC(=O)c3cccc(OC)c3)ccc2OC[C@H]1C,-2,.,.,.,.,.
COc1ccc(CN(C)C[C@H]2OCCCC[C@H](C)Oc3ccc(NC(=O)CCC(F)(F)F)cc3C(=O)N([C@@H](C)CO)C[C@@H]2C)cc1,3,-1,.,2,44*!,3
CN(Cc1ccccc1Cl)C(=O)C1CC(=O)N(c2ccc3c(c2)OCCO3)C1 (configuration not stated),2,-4,-8,-5,2,-2
COc1ccc(-c2nc(C)ncc2-c2ccccc2)c(O)c1,-28*,-1,-35,0,-3,6
CCN(C(=O)CN1C(=O)NC(c2ccccc2)(c2ccccc2)C1=O)c1ccccc1,1,-11,-1,-2,3,38*
O=C(COC(=O)c1ccc(NC(=O)C2CC=CCC2C(=O)O)cc1)c1ccccc1 (configuration not stated),-11,3,-8,-1,68*,2

# Bioassay records from PubChem BioAssay.
